Measurements: ChEMBL document CHEMBL3098071, “Synthesis and evaluation of novel azoles as potent antifungal agents” (2014)
In brackets after ≈: the same amount, converted by molar mass.

What was measured:
Format in all cases: functional
Nannizzia gypsea = assay: Antimicrobial activity against Microsporum gypseum by broth microdilution method
Trichophyton rubrum = assay: Antimicrobial activity against Trichophyton rubrum by broth microdilution method
Cryptococcus neoformans = assay: Antimicrobial activity against Cryptococcus neoformans after 72 hrs by broth microdilution method
Outline: (§1)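 Broth microdilution in 96-well plates following NCCLS methods. Compounds were dissolved in DMSO, serially diluted in growth medium, inoculated and incubated at 35°C. MIC read at 24 h for Candida albicans and at 72 h for Cryptococcus neoformans. MIC80 is the first well with about 80% less growth than the drug-free well. Values are means of three replicate tests.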

Candida albicans [1] = assay: Antimicrobial activity against Candida albicans Y0109 after 24 hrs by broth microdilution method; settings: Y0109, 24 h; outline: as §1
Aspergillus fumigatus = assay: Antimicrobial activity against Aspergillus fumigatus by broth microdilution method
Candida albicans [2] = assay: Antimicrobial activity against Candida albicans SC5314 after 24 hrs by broth microdilution method; settings: SC5314, 24 h; outline: as §1
Nakaseomyces glabratus = assay: Antimicrobial activity against Candida glabrata by broth microdilution method
Candida parapsilosis = assay: Antimicrobial activity against Candida parapsilosis by broth microdilution method; settings: Lodderomyces parapsilosis
Candida albicans [3] = assay: Ratio of voriconazole MIC80 to compound MIC80 for Candida albicans SC5314
Candida albicans [4] = assay: Ratio of itraconazole MIC80 to compound MIC80 for Candida albicans SC5314

| Structure (SMILES) | MIC80 (Nannizzia gypsea) | MIC80 (Trichophyton rubrum) | MIC80 (Cryptococcus neoformans) | MIC80 (Candida albicans [1]) | MIC80 (Aspergillus fumigatus) | MIC80 (Candida albicans [2]) | MIC80 (Nakaseomyces glabratus) | MIC80 (Candida parapsilosis) | Ratio (Candida albicans [3]) | Ratio (Candida albicans [4]) |
| --- | --- | --- | --- | --- | --- | --- | --- | --- | --- | --- |
| Cc1ccccc1-c1nnc(SCCCN2CCN(CC(O)(Cn3cncn3)c3ccc(F)cc3F)CC2)o1 (stereo unspecified) | 0.25 µg/mL (≈ 0.45 µM) | 0.25 µg/mL (≈ 0.45 µM) | 0.125 µg/mL (≈ 0.225 µM) | 0.25 µg/mL (≈ 0.45 µM) | > 64 µg/mL | 0.25 µg/mL (≈ 0.45 µM) | 0.125 µg/mL (≈ 0.225 µM) | 0.125 µg/mL (≈ 0.225 µM) | – | – |
| OC(CN1CCN(CCCSc2nnc(-c3cccc(Cl)c3)o2)CC1)(Cn1cncn1)c1ccc(F)cc1F (stereo unspecified) | 1 µg/mL (≈ 1.74 µM) | 0.0625 µg/mL (≈ 0.108 µM) | 0.0625 µg/mL (≈ 0.108 µM) | 0.0039 µg/mL (≈ 0.00677 µM) | > 64 µg/mL | 0.0039 µg/mL (≈ 0.00677 µM) | 0.25 µg/mL (≈ 0.434 µM) | 0.25 µg/mL (≈ 0.434 µM) | 16 | 64 |
| OC(CN1CCN(CCCSc2nnc(-c3ccc(Cl)cc3)o2)CC1)(Cn1cncn1)c1ccc(F)cc1F (stereo unspecified) | 4 µg/mL (≈ 6.94 µM) | 0.25 µg/mL (≈ 0.434 µM) | 0.0625 µg/mL (≈ 0.108 µM) | 0.0625 µg/mL (≈ 0.108 µM) | > 64 µg/mL | 0.0039 µg/mL (≈ 0.00677 µM) | 0.0625 µg/mL (≈ 0.108 µM) | 0.0625 µg/mL (≈ 0.108 µM) | 16 | – |
| Cc1cccc(-c2nnc(SCCCN3CCN(CC(O)(Cn4cncn4)c4ccc(F)cc4F)CC3)o2)c1 (stereo unspecified) | 1 µg/mL (≈ 1.8 µM) | 1 µg/mL (≈ 1.8 µM) | 1 µg/mL (≈ 1.8 µM) | 0.25 µg/mL (≈ 0.45 µM) | > 64 µg/mL | 0.125 µg/mL (≈ 0.225 µM) | 1 µg/mL (≈ 1.8 µM) | 4 µg/mL (≈ 7.2 µM) | – | – |
| OC(Cn1cncn1)(Cn1cncn1)c1ccc(F)cc1F [FLUCONAZOLE] | 8 µg/mL (≈ 26.1 µM) | > 64 µg/mL | 1 µg/mL (≈ 3.27 µM) | 0.5 µg/mL (≈ 1.63 µM) | 8 µg/mL (≈ 26.1 µM) | 0.5 µg/mL (≈ 1.63 µM) | 1 µg/mL (≈ 3.27 µM) | 1 µg/mL (≈ 3.27 µM) | – | – |
| N#Cc1ccccc1-c1nnc(SCCCN2CCN(CC(O)(Cn3cncn3)c3ccc(F)cc3F)CC2)o1 (stereo unspecified) | 1 µg/mL (≈ 1.76 µM) | 0.25 µg/mL (≈ 0.441 µM) | 0.25 µg/mL (≈ 0.441 µM) | 0.125 µg/mL (≈ 0.221 µM) | > 64 µg/mL | 0.125 µg/mL (≈ 0.221 µM) | 0.125 µg/mL (≈ 0.221 µM) | 0.25 µg/mL (≈ 0.441 µM) | – | – |
| C[C@@H](c1ncncc1F)[C@](O)(Cn1cncn1)c1ccc(F)cc1F [VORICONAZOLE] | 0.125 µg/mL (≈ 0.358 µM) | 0.25 µg/mL (≈ 0.716 µM) | 0.0156 µg/mL (≈ 0.0447 µM) | 0.0625 µg/mL (≈ 0.179 µM) | 0.0625 µg/mL (≈ 0.179 µM) | 0.0625 µg/mL (≈ 0.179 µM) | 0.0625 µg/mL (≈ 0.179 µM) | 0.0625 µg/mL (≈ 0.179 µM) | – | – |
| OC(CN1CCN(CCCSc2nnc(-c3ccccc3F)o2)CC1)(Cn1cncn1)c1ccc(F)cc1F (stereo unspecified) | 1 µg/mL (≈ 1.79 µM) | 0.0625 µg/mL (≈ 0.112 µM) | 0.0625 µg/mL (≈ 0.112 µM) | 0.0156 µg/mL (≈ 0.0279 µM) | > 64 µg/mL | 0.0625 µg/mL (≈ 0.112 µM) | 0.0625 µg/mL (≈ 0.112 µM) | 0.25 µg/mL (≈ 0.447 µM) | – | – |
| COc1ccccc1-c1nnc(SCCCN2CCN(CC(O)(Cn3cncn3)c3ccc(F)cc3F)CC2)o1 (stereo unspecified) | 16 µg/mL (≈ 28 µM) | 0.25 µg/mL (≈ 0.437 µM) | 4 µg/mL (≈ 7 µM) | 0.125 µg/mL (≈ 0.219 µM) | > 64 µg/mL | 0.25 µg/mL (≈ 0.437 µM) | 1 µg/mL (≈ 1.75 µM) | 16 µg/mL (≈ 28 µM) | – | – |
| OC(CN1CCN(CCCSc2nnc(-c3cccc(F)c3)o2)CC1)(Cn1cncn1)c1ccc(F)cc1F (stereo unspecified) | 1 µg/mL (≈ 1.79 µM) | 0.0625 µg/mL (≈ 0.112 µM) | 0.0625 µg/mL (≈ 0.112 µM) | 0.0625 µg/mL (≈ 0.112 µM) | > 64 µg/mL | 0.0039 µg/mL (≈ 0.00697 µM) | 0.0625 µg/mL (≈ 0.112 µM) | 0.25 µg/mL (≈ 0.447 µM) | 16 | 64 |
| OC(CN1CCN(CCCSc2nnc(-c3ccc(Br)cc3)o2)CC1)(Cn1cncn1)c1ccc(F)cc1F (stereo unspecified) | 0.25 µg/mL (≈ 0.403 µM) | 0.25 µg/mL (≈ 0.403 µM) | 0.25 µg/mL (≈ 0.403 µM) | 0.0625 µg/mL (≈ 0.101 µM) | > 64 µg/mL | 0.0625 µg/mL (≈ 0.101 µM) | 0.0156 µg/mL (≈ 0.0251 µM) | 0.0625 µg/mL (≈ 0.101 µM) | – | – |
| OC(CN1CCN(CCCSc2nnc(-c3ccccc3Br)o2)CC1)(Cn1cncn1)c1ccc(F)cc1F (stereo unspecified) | 0.25 µg/mL (≈ 0.403 µM) | 0.25 µg/mL (≈ 0.403 µM) | 0.0625 µg/mL (≈ 0.101 µM) | 0.0625 µg/mL (≈ 0.101 µM) | > 64 µg/mL | 0.0156 µg/mL (≈ 0.0251 µM) | 0.0625 µg/mL (≈ 0.101 µM) | 0.0625 µg/mL (≈ 0.101 µM) | – | – |
